One experiment relates to Human betaherpesvirus 5. The experiment can be described thus: Antiviral activity against human cytomegalovirus (HCMV) by plaque reduction assay. In kind it is functional, organism-based. The essentials:
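HFF monolayers infected with about 100 pfu/cm² of HCMV Towne (isolate Po); after adsorption, compound in growth medium added to duplicate wells at four to eight concentrations.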
(In general: Plaque reduction counts the foci of infection that form in a cell layer.)

Another experiment deals with HFF. The experiment in a line: Visual cytotoxicity scored on HFF cells at a time of HCMV plaque enumeration. In kind it is functional, cell-based. The settings on record: Homo sapiens. The essentials:
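Cytotoxicity in stationary HFF cells scored by microscopic inspection of cells not affected by virus, at time of HCMV plaque enumeration, in the plaque-assay plates.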

The next experiment relates to Human alphaherpesvirus 1. The experiment can be described thus: Antiviral activity against herpes simplex virus type-1 (HSV-1). In kind it is functional, organism-based. In outline: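 BSC-1 cells (10 000/well, MEM(E) + 10% calf serum) incubated overnight, then given drug in quadruplicate plus HSV-1 KOS at 100 pfu/well; 3 days at 37 °C. ELISA with HRP-conjugated rabbit anti-HSV-1 antibody, TMB substrate, stopped with H₂SO₄, absorbance at 450 and 570 nm; IC50 by regression of % absorbance reduction vs log concentration.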

The subject of another experiment is KB. The experiment in a line: Inhibition of KB cell growth determined by quadruplicate assays. In kind it is functional, cell-based. Conditions: Homo sapiens. The essentials:
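KB cells seeded at 3000-5000/well, overnight at 37 °C, then compound in quadruplicate at six to eight concentrations for 48 h (about two doublings) in CO₂. Cells fixed in 95% ethanol, stained with 0.1% crystal violet, dye eluted with acidified ethanol and read at 570 nm; IC50 by regression vs log concentration.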

In the next experiment the test system is CEM-SS. The experiment in a line: Cytotoxicity against CEM-SS cells in terms of incorporation of [3H]dThd. In kind it is functional, cell-based. The settings on record: Homo sapiens. In outline: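 DNA synthesis in CEM-SS cells measured as uptake of [³H]dThd into total acid-precipitable material; results averaged from duplicate experiments.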
Experiment [1] deals with Human immunodeficiency virus 1. The experiment in a line: Activity against HIV-1 by syncytial plaque assay performed in duplicate using CEM-SS cells. In kind it is functional, organism-based. Conditions: Human immunodeficiency virus 1, CEM-SS. The essentials:
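Syncytial plaque assay: poly-L-lysine-adherent CEM-SS cells infected with HIV-1 strain IIIB with or without compound at selected concentrations; syncytial plaques counted at 30-fold magnification 7 days postinfection; duplicate. IC50 from linear regression of percent inhibition against log concentration.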

SMILES strings stand for the structures.

A word on the IC50: it is the concentration that inhibits the measured activity by half. `Clc1cc2nc(Cl)n(CCc3ccccc3)c2cc1Cl`: the IC50 in the experiment with Human betaherpesvirus 5 and in the experiment with HFF was greater than 100 µM in each case.

In the case of `Nc1nc2cc(Cl)c(Cl)cc2n1Cc1ccccc1`, the IC50 in the experiment with Human betaherpesvirus 5 was 37 µM; in the experiment with Human alphaherpesvirus 1, 152 µM; with HFF it was 58 µM; with KB, 170 µM.

With `CC(C)(C)c1ccc(Cn2c(N)nc3cc(Cl)c(Cl)cc32)cc1`, the IC50 is 27 µM in the experiment on CEM-SS; 10 µM in experiment [1]; 22 µM with Human betaherpesvirus 5; 60 µM in the experiment on Human alphaherpesvirus 1; 32 µM in the experiment with HFF; 50 µM with KB.

Consider `Nc1nc2cc(Cl)c(Cl)cc2n1Cc1ccc(Cl)cc1`, for which the IC50 was 32 µM with CEM-SS; 10 µM in experiment [1]; greater than 100 µM in the experiment on Human betaherpesvirus 5; greater than 100 µM with Human alphaherpesvirus 1; greater than 100 µM in the experiment on HFF; 45 µM in the experiment on KB.

In the case of `Clc1cccc(Cn2c(Br)nc3cc(Cl)c(Cl)cc32)c1`, the half-inhibitory concentration (IC50) in the experiment on CEM-SS was greater than 100 µM; in experiment [1] it was greater than 100 µM; in the experiment on Human betaherpesvirus 5, greater than 100 µM; with Human alphaherpesvirus 1 it was 70 µM; in the experiment on HFF, greater than 100 µM; in the experiment on KB, greater than 100 µM.

With `Cc1ccc(Cn2c(Br)nc3cc(Cl)c(Cl)cc32)cc1`, the concentration for half-maximal inhibition (IC50) (in the experiment on CEM-SS; in experiment [1]; in the experiment on Human betaherpesvirus 5; in the experiment on Human alphaherpesvirus 1; in the experiment on HFF; in the experiment on KB) was greater than 100 µM in each case.

Regarding `Nc1nc2cc(Cl)c(Cl)cc2n1Cc1ccccc1Cl`, the IC50 with CEM-SS is 36 µM; in experiment [1], 6 µM; in the experiment with Human betaherpesvirus 5 it was 32 µM; in the experiment with Human alphaherpesvirus 1, greater than 100 µM; with HFF, 32 µM.

Consider `Fc1ccc(Cn2c(Br)nc3cc(Cl)c(Cl)cc32)cc1`, for which the IC50 is greater than 100 µM in the experiment on CEM-SS, 30 µM in experiment [1], greater than 100 µM in the experiment with Human betaherpesvirus 5 and greater than 100 µM with HFF.

Regarding `O=[N+]([O-])c1cccc(Cn2c(Cl)nc3cc(Cl)c(Cl)cc32)c1`, the half-inhibitory concentration (IC50) with CEM-SS was greater than 100 µM; in experiment [1], 20 µM; with Human betaherpesvirus 5, greater than 100 µM; with Human alphaherpesvirus 1 it was greater than 100 µM; in the experiment with HFF it was greater than 100 µM; in the experiment with KB it was 239 µM.

As to `Nc1nc2cc(Cl)c(Cl)cc2n1Cc1ccc([N+](=O)[O-])cc1`, the IC50 was 32 µM with CEM-SS; 21 µM in experiment [1]; greater than 100 µM in the experiment on Human betaherpesvirus 5; greater than 100 µM with Human alphaherpesvirus 1; greater than 100 µM in the experiment on HFF; 35 µM with KB.

As for `Clc1ccc(Cn2c(Cl)nc3cc(Cl)c(Cl)cc32)cc1Cl`, the IC50 (in the experiment on CEM-SS; in experiment [1]; with Human betaherpesvirus 5; in the experiment with Human alphaherpesvirus 1; in the experiment on HFF; in the experiment on KB) was greater than 100 µM in each case.

With `Clc1cc2nc(Br)n(CCc3ccccc3)c2cc1Cl`, the IC50 with Human betaherpesvirus 5, in the experiment with Human alphaherpesvirus 1, with HFF and with KB was greater than 100 µM in each case.

Take `CC(C)(C)c1ccc(Cn2c(Br)nc3cc(Cl)c(Cl)cc32)cc1`: the IC50 was greater than 100 µM in the experiment with CEM-SS, 100 µM in experiment [1], greater than 100 µM in the experiment with Human betaherpesvirus 5 and greater than 100 µM with HFF.

Regarding `Nc1nc2cc(Cl)c(Cl)cc2n1Cc1cc(C(F)(F)F)cc(C(F)(F)F)c1`, the IC50 in the experiment on CEM-SS is 34 µM; in experiment [1], greater than 6 µM; in the experiment with Human betaherpesvirus 5, 32 µM; in the experiment with Human alphaherpesvirus 1 it was 60 µM; in the experiment with HFF, 32 µM.

For the compound `COc1ccc(Cn2c(Cl)nc3cc(Cl)c(Cl)cc32)cc1`, the IC50 was greater than 100 µM with CEM-SS; 26 µM in experiment [1]; greater than 100 µM in the experiment on Human betaherpesvirus 5; greater than 100 µM in the experiment on Human alphaherpesvirus 1; greater than 100 µM in the experiment with HFF; greater than 100 µM in the experiment with KB.

`Nc1nc2cc(Cl)c(Cl)cc2n1Cc1cccc([N+](=O)[O-])c1`: the IC50 was 47 µM in the experiment with CEM-SS; 21 µM in experiment [1]; greater than 100 µM in the experiment on Human betaherpesvirus 5; greater than 100 µM in the experiment on Human alphaherpesvirus 1; greater than 100 µM in the experiment on HFF; 65 µM in the experiment on KB.

With `COc1ccc(Cn2c(N)nc3cc(Cl)c(Cl)cc32)cc1`, the IC50 was 27 µM in the experiment with CEM-SS; 12 µM in experiment [1]; greater than 100 µM in the experiment on Human betaherpesvirus 5; greater than 100 µM in the experiment on Human alphaherpesvirus 1; greater than 100 µM in the experiment with HFF; 45 µM with KB.

As for `Clc1ccc(Cn2c(Br)nc3cc(Cl)c(Cl)cc32)cc1Cl`, the IC50 (in the experiment with CEM-SS; in experiment [1]; in the experiment with Human betaherpesvirus 5; in the experiment on Human alphaherpesvirus 1; with HFF; in the experiment on KB) was greater than 100 µM throughout.

With `Nc1nc2cc(Cl)c(Cl)cc2n1Cc1cccc(Cl)c1`, the IC50 in the experiment with CEM-SS was 37 µM; in experiment [1], greater than 30 µM; with Human betaherpesvirus 5, greater than 100 µM; in the experiment on Human alphaherpesvirus 1, 70 µM; with HFF, greater than 100 µM; with KB, 65 µM.

For the compound `CC(C)Nc1nc2cc(Cl)c(Cl)cc2n1Cc1ccccc1`, the IC50 with Human betaherpesvirus 5 was found to be 22 µM; with Human alphaherpesvirus 1, 50 µM; with HFF, 22 µM; in the experiment with KB, 45 µM.

As for `FC(F)(F)c1cccc(Cn2c(Cl)nc3cc(Cl)c(Cl)cc32)c1`, the IC50 (with CEM-SS; in experiment [1]; in the experiment with Human betaherpesvirus 5; in the experiment with Human alphaherpesvirus 1; with HFF; with KB) was greater than 100 µM throughout.

In the case of `Cc1ccc(Cn2c(Cl)nc3cc(Cl)c(Cl)cc32)cc1`, the IC50 with CEM-SS is greater than 100 µM; in experiment [1], 33 µM; in the experiment on Human betaherpesvirus 5, greater than 100 µM; in the experiment with Human alphaherpesvirus 1, greater than 100 µM; in the experiment on HFF, 32 µM; in the experiment on KB it was greater than 100 µM.

In the case of `CC(C)(C)c1ccc(Cn2c(Cl)nc3cc(Cl)c(Cl)cc32)cc1`, the IC50 (in the experiment with CEM-SS; in experiment [1]; in the experiment with Human betaherpesvirus 5; in the experiment on Human alphaherpesvirus 1; with HFF; in the experiment with KB) was greater than 100 µM throughout.

On to `Nc1nc2cc(Cl)c(Cl)cc2n1Cc1ccc(F)cc1`, for which the IC50 stood at 30 µM with CEM-SS; 32 µM in experiment [1]; 12 µM with Human betaherpesvirus 5; 70 µM with Human alphaherpesvirus 1; 37 µM in the experiment on HFF; 70 µM in the experiment on KB.

Turning to `Clc1cc2nc(Cl)n(Cc3ccccc3)c2cc1Cl`, the IC50 with Human betaherpesvirus 5, in the experiment on Human alphaherpesvirus 1, in the experiment on HFF and in the experiment on KB was greater than 100 µM in each case.

In the case of `Clc1ccc(Cn2c(Br)nc3cc(Cl)c(Cl)cc32)cc1`, the IC50 (in the experiment on CEM-SS; in experiment [1]; in the experiment on Human betaherpesvirus 5; with Human alphaherpesvirus 1; with HFF; with KB) was greater than 100 µM in each case.

As to `Cc1ccc(Cn2c(N)nc3cc(Cl)c(Cl)cc32)cc1`, the IC50 was 40 µM in the experiment with CEM-SS; 20 µM in experiment [1]; 30 µM in the experiment on Human betaherpesvirus 5; 80 µM with Human alphaherpesvirus 1; 32 µM with HFF; 50 µM in the experiment on KB.

`OC[C@H]1O[C@H](n2c(Br)nc3cc(Cl)c(Cl)cc32)[C@@H](O)[C@H]1O` displayed a 50% inhibitory concentration (IC50) with KB greater than 100 µM.

As to `Clc1cc2nc(Br)n(Cc3ccccc3Cl)c2cc1Cl`, the IC50 with CEM-SS was 74 µM; in experiment [1], 15 µM; in the experiment with Human betaherpesvirus 5 it was greater than 10 µM; in the experiment on Human alphaherpesvirus 1, greater than 100 µM; with HFF, greater than 10 µM; in the experiment with KB, 78 µM.

Consider `Nc1nc2cc(Cl)c(Cl)cc2n1Cc1ccc(C(F)(F)F)cc1`, for which the half-maximal inhibitory concentration (IC50) was found to be 20 µM with CEM-SS, 1.8 µM in experiment [1], 32 µM in the experiment on Human betaherpesvirus 5 and 32 µM in the experiment with HFF.

For the compound `Nc1nc2cc(Cl)c(Cl)cc2n1Cc1cccc(C(F)(F)F)c1`, the IC50 with CEM-SS is 17 µM; in experiment [1] it was greater than 10 µM; with Human betaherpesvirus 5, 32 µM; in the experiment with Human alphaherpesvirus 1, 60 µM; in the experiment with HFF it was 32 µM; in the experiment on KB, 45 µM.

`FC(F)(F)c1ccc(Cn2c(Br)nc3cc(Cl)c(Cl)cc32)cc1`: the IC50 (with CEM-SS; in experiment [1]; in the experiment on Human betaherpesvirus 5; in the experiment with Human alphaherpesvirus 1; in the experiment on HFF; in the experiment with KB) was greater than 100 µM each time.

As to `Cc1cccc(Cn2c(N)nc3cc(Cl)c(Cl)cc32)c1`, the IC50 in the experiment on CEM-SS was 48 µM; in experiment [1], 12 µM; in the experiment on Human betaherpesvirus 5 it was greater than 100 µM; in the experiment with Human alphaherpesvirus 1 it was 80 µM; in the experiment with HFF it was greater than 100 µM; with KB it was 65 µM.

In the case of `Clc1cccc(Cn2c(Cl)nc3cc(Cl)c(Cl)cc32)c1`, the IC50 in the experiment with CEM-SS is greater than 100 µM; in experiment [1], 100 µM; in the experiment with Human betaherpesvirus 5, greater than 100 µM; with Human alphaherpesvirus 1, greater than 100 µM; in the experiment with HFF it was greater than 100 µM.

As to `FC(F)(F)c1cccc(Cn2c(Br)nc3cc(Cl)c(Cl)cc32)c1`, the IC50 is greater than 100 µM in the experiment with CEM-SS, 12 µM in experiment [1], greater than 100 µM in the experiment with Human betaherpesvirus 5 and greater than 100 µM with HFF.

Source of the values: ChEMBL document CHEMBL1131326, “Design, synthesis, and antiviral evaluations of 1-(substituted benzyl)-2-substituted-5,6-dichlorobenzimidazoles as nonnucleoside analogues of 2,5,6-trichloro-1-(beta-D-ribofuranosyl)benzimidazole” (J Med Chem, 1998).
